Experimental data: the array DNA melting data of Ke et al. (doi:10.1101/2024.01.08.574731)

What was measured:
[1] = folding enthalpy; higher = less favourable; fluorescence melt of hairpins on a sequencing array, two-state fit; details: sodium 0.088 M
Method in brief: (§1)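 Cy3 fluorescence of library hairpins on a sequenced MiSeq flow cell, with annealed Cy3 and quencher oligos, was imaged in 50 mM Na-HEPES pH 8.0, 25 mM NaCl in 2.5 °C steps up to 60 °C. Signals were normalised to pre-quench Cy3 and to control variants. Melting temperature and folding enthalpy came from bootstrapped two-state fits, inverse-variance combined over four replicates. Fitted temperatures were raised by 9.35 °C to match UV melts.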

[2] = melting temperature; fluorescence melt of hairpins on a sequencing array, two-state fit, raised by 9.35 °C to match UV melts; details: sodium 0.088 M
Method in brief: as §1

Sequence: GCTTAGCGAAAGCAAGGC ((.(.((....)).).))
- folding enthalpy [1]: -13.5 kcal/mol
- Tm [2]: 38.1 °C

Sequence: GCACTGCGAAAGCAAGGC ((..(((....)))..))
- folding enthalpy [1]: -17.8 kcal/mol
- Tm [2]: 47.5 °C

Sequence: CGCACGGAAACGTTCGCG ((((((....)))..)))
- folding enthalpy [1]: -22.7 kcal/mol
- Tm [2]: 41.1 °C

Sequence: GATCTGTATTCAGATC ((((((....))))))
- folding enthalpy [1]: -36.3 kcal/mol
- Tm [2]: 50.4 °C

Sequence: GGTCCCACGAAAGTGACC (((..(((....))))))
- folding enthalpy [1]: -15.8 kcal/mol
- Tm [2]: 36.8 °C

Sequence: GCGATCCCTCGC ((((....))))
- folding enthalpy [1]: -24.1 kcal/mol
- Tm [2]: 49.8 °C

Sequence: GTATAGGGAAACCTATAC (((((((....)))))))
- folding enthalpy [1]: -41 kcal/mol
- Tm [2]: 50.1 °C

Sequence: GCTACGCGAAAGCTCAGC (((..((....))..)))
- folding enthalpy [1]: -13.1 kcal/mol
- Tm [2]: 37 °C

Sequence: GCCCCCGGAAACGAGGGC ((((.((....)).))))
- folding enthalpy [1]: -28.1 kcal/mol
- Tm [2]: 56 °C

Sequence: GGCGTTGGAAACAGCGTC (.((.((....)).)).)
- folding enthalpy [1]: -21.9 kcal/mol
- Tm [2]: 44.6 °C

Sequence: TTCCCGAAAGGGAA (((((....)))))
- folding enthalpy [1]: -24 kcal/mol
- Tm [2]: 56.1 °C

Sequence: GATCTCCGAGGAGATC ((((((....))))))
- folding enthalpy [1]: -37.8 kcal/mol
- Tm [2]: 60.4 °C

Sequence: GCATTGCGAAAGCATTGC (((.(((....))).)))
- folding enthalpy [1]: -52.2 kcal/mol
- Tm [2]: 55.4 °C

Sequence: GTGGAAACGAAAGTTCAC (((..(((....))))))
- folding enthalpy [1]: -19.5 kcal/mol
- Tm [2]: 33.7 °C

Sequence: CGATTTCGGAAACGATCG (((..(((....))))))
- folding enthalpy [1]: -9.46 kcal/mol
- Tm [2]: 29.6 °C

Sequence: GTCGACCGAAAGGTGAC (((.(((....))))))
- folding enthalpy [1]: -22.4 kcal/mol
- Tm [2]: 51.8 °C

Sequence: GTACGCCGAAAGGCTAC (((.(((....))))))
- folding enthalpy [1]: -15.1 kcal/mol
- Tm [2]: 47.6 °C

Sequence: GATCCTACAGAGGATC ((((((....))))))
- folding enthalpy [1]: -29.6 kcal/mol
- Tm [2]: 50.4 °C

Sequence: GATCCCCAAGGGATC ((((((...))))))
- folding enthalpy [1]: -30.9 kcal/mol
- Tm [2]: 58.9 °C

Sequence: GATCGCCGGGCGATC ((((((...))))))
- folding enthalpy [1]: -31.1 kcal/mol
- Tm [2]: 67.8 °C

Sequence: GAGTACGAAAGTACACTC ((((((....)))..)))
- folding enthalpy [1]: -16.2 kcal/mol
- Tm [2]: 48.3 °C

Sequence: GATCGCCCCAGCGATC ((((((....))))))
- folding enthalpy [1]: -33.5 kcal/mol
- Tm [2]: 68.5 °C

Sequence: GCGATTTGTCGC ((((....))))
- folding enthalpy [1]: -23.5 kcal/mol
- Tm [2]: 54 °C

Sequence: GCGTGAGGAAACTCGCGC (((.(((....))).)))
- folding enthalpy [1]: -43 kcal/mol
- Tm [2]: 64.8 °C

Sequence: GATCAGAAAGCTGATC ((((((....))))))
- folding enthalpy [1]: -31.6 kcal/mol
- Tm [2]: 43 °C

Sequence: GCGGGGGGAAACCTCCGC ((((.((....)).))))
- folding enthalpy [1]: -40.9 kcal/mol
- Tm [2]: 66.7 °C

Sequence: ATCAGGAAACTGAT (((((....)))))
- folding enthalpy [1]: -16.5 kcal/mol
- Tm [2]: 40.6 °C

Sequence: GATCCGTCCTCGGATC ((((((....))))))
- folding enthalpy [1]: -48.3 kcal/mol
- Tm [2]: 58 °C

Sequence: GATCGAACTTCGATC ((((((...))))))
- folding enthalpy [1]: -31.3 kcal/mol
- Tm [2]: 51 °C

Sequence: GGACTTCGAAAGAATCC (((.(((....))))))
- folding enthalpy [1]: -21.7 kcal/mol
- Tm [2]: 35.2 °C

Sequence: GCCATCGAAAGATCTGGC ((((((....)))..)))
- folding enthalpy [1]: -25.9 kcal/mol
- Tm [2]: 36.1 °C

Sequence: GCCATGGGAAACCATGAC (.(((((....))))).)
- folding enthalpy [1]: -19.5 kcal/mol
- Tm [2]: 41 °C

Sequence: GATCTTAGCTAAGATC ((((((....))))))
- folding enthalpy [1]: -43.9 kcal/mol
- Tm [2]: 48.5 °C

Sequence: GAATTGGGAAACCGATTC ((((.((....)).))))
- folding enthalpy [1]: -36.4 kcal/mol
- Tm [2]: 43.4 °C

Sequence: GCCAAGCGAAAGCTCTGC ((..(((....)))..))
- folding enthalpy [1]: -11.4 kcal/mol
- Tm [2]: 31.2 °C

Sequence: GCTAATGGAAACACTAGC ((((.((....)).))))
- folding enthalpy [1]: -23.9 kcal/mol
- Tm [2]: 31.2 °C

Sequence: GCGTTGCGAAAGCACGGC ((..(((....)))..))
- folding enthalpy [1]: -13.6 kcal/mol
- Tm [2]: 58.9 °C

Sequence: GCTCGGCGAAAGCTTAGC (((..((....))..)))
- folding enthalpy [1]: -15.3 kcal/mol
- Tm [2]: 40.9 °C

Sequence: GTCAACGAAAGTTCGGAC ((((((....)))..)))
- folding enthalpy [1]: -14 kcal/mol
- Tm [2]: 30.5 °C

Sequence: GATCTAGGCTAGATC ((((((...))))))
- folding enthalpy [1]: -55.2 kcal/mol
- Tm [2]: 45.5 °C

Sequence: GCGCAGGGAAACCCGCAC (.((.((....)).)).)
- folding enthalpy [1]: -17 kcal/mol
- Tm [2]: 37 °C

Sequence: GCACACCGAAAGGTATGC (((.(((....))).)))
- folding enthalpy [1]: -32.8 kcal/mol
- Tm [2]: 50.8 °C

Sequence: GCGCACCGAAAGGTCCGC (((.(((....))).)))
- folding enthalpy [1]: -37.8 kcal/mol
- Tm [2]: 55.6 °C

Sequence: GCTCTGCGAAAGCGCAGC (((..((....))..)))
- folding enthalpy [1]: -11.4 kcal/mol
- Tm [2]: 37.6 °C

Sequence: CGACCGGAAACGGCATCG ((((((....)))..)))
- folding enthalpy [1]: -14.8 kcal/mol
- Tm [2]: 30 °C

Sequence: GTCGCGCGAAAGCGAGAC (((.(((....))).)))
- folding enthalpy [1]: -25.4 kcal/mol
- Tm [2]: 68.2 °C

Sequence: CGCACCGGAAACGGGCG (((.(((....))))))
- folding enthalpy [1]: -25.2 kcal/mol
- Tm [2]: 55.7 °C

Sequence: GACACCGGAAACGGTGCC (.(((((....))))).)
- folding enthalpy [1]: -13.4 kcal/mol
- Tm [2]: 48.8 °C

Sequence: GCTCCCGAAAGGGCCAGC ((((((....)))..)))
- folding enthalpy [1]: -11.7 kcal/mol
- Tm [2]: 34.8 °C

Sequence: GGCCACGGAAACGTGGTC (.(((((....))))).)
- folding enthalpy [1]: -25.7 kcal/mol
- Tm [2]: 64.9 °C

Sequence: CGGCCGGAAACGGCACCG ((((((....)))..)))
- folding enthalpy [1]: -8.06 kcal/mol
- Tm [2]: 34.5 °C

Sequence: GCGCCTACGAAAGTACGC (((..(((....))))))
- folding enthalpy [1]: -27.8 kcal/mol
- Tm [2]: 42 °C

Sequence: GCATTTGGAAACAAGTGC (((.(((....))).)))
- folding enthalpy [1]: -26.2 kcal/mol
- Tm [2]: 46.3 °C

Sequence: GATCCGTTACGGATC ((((((...))))))
- folding enthalpy [1]: -34.6 kcal/mol
- Tm [2]: 63.9 °C

Sequence: GGTGAGACGAAAGTCACC (((..(((....))))))
- folding enthalpy [1]: -17.1 kcal/mol
- Tm [2]: 46.8 °C

Sequence: GGCGACGAAAGTCCGCC ((((((....))).)))
- folding enthalpy [1]: -32.2 kcal/mol
- Tm [2]: 63.6 °C

Sequence: GGAATGCGAAAGCAGTCC (((.(((....))).)))
- folding enthalpy [1]: -36.6 kcal/mol
- Tm [2]: 61.2 °C

Sequence: GGAATCCGAAAGGACTCC (((.(((....))).)))
- folding enthalpy [1]: -26.2 kcal/mol
- Tm [2]: 46.3 °C

Sequence: GCTTTCGAAAGAAGGAGC ((((((....)))..)))
- folding enthalpy [1]: -17.8 kcal/mol
- Tm [2]: 31.5 °C

Sequence: GGTAATGGAAACATCACC (((.(((....))).)))
- folding enthalpy [1]: -18.2 kcal/mol
- Tm [2]: 30.7 °C

Sequence: GGGTGCGAAAGCAGTCCC ((((((....)))..)))
- folding enthalpy [1]: -14.6 kcal/mol
- Tm [2]: 50.5 °C

Sequence: ATCACGAAAGTGAT (((((....)))))
- folding enthalpy [1]: -25.6 kcal/mol
- Tm [2]: 54.8 °C

Sequence: GGGCTCCCGAAAGGGCCC (((..(((....))))))
- folding enthalpy [1]: -29.5 kcal/mol
- Tm [2]: 56 °C

Sequence: GGTGGCGAAAGCCCGACC ((((((....)))..)))
- folding enthalpy [1]: -12.8 kcal/mol
- Tm [2]: 41.5 °C

Sequence: GTCGCATCGAAAGATGAC (((..(((....))))))
- folding enthalpy [1]: -13.4 kcal/mol
- Tm [2]: 28.9 °C

Sequence: GACTTAGGAAACCAAGTC (((((.(....).)))))
- folding enthalpy [1]: -30.6 kcal/mol
- Tm [2]: 36 °C

Sequence: GCTAACGAAAGTTCAGC ((((((....))).)))
- folding enthalpy [1]: -21.8 kcal/mol
- Tm [2]: 39 °C

Sequence: GATCACATGTGTGATC ((((((....))))))
- folding enthalpy [1]: -43.2 kcal/mol
- Tm [2]: 57.2 °C

Sequence: GCCCCGCGAAAGCTAGGC (((..((....))..)))
- folding enthalpy [1]: -18.7 kcal/mol
- Tm [2]: 45 °C
